ChEMBL document CHEMBL3992493, “New approach of delivering cytotoxic drugs towards CAIX expressing cells: A concept of dual-target drugs” (Eur J Med Chem, 2017)

What was measured:
MDCK [1] = assay: Cytotoxicity against carbonic anhydrase 9 knockdown MDCK cells assessed as reduction in cell viability preincubated for 2 hrs followed by 72 hrs incubation under normoxic condition by Alamar blue assay; type: cell-based; settings: Canis lupus familiaris
MDCK [2] = assay: Cytotoxicity against MDCK cells expressing carbonic anhydrase 9 assessed as reduction in cell viability after 2 hrs under hypoxic condition by Alamar blue assay; type: functional, cell-based; settings: Canis lupus familiaris
Method in brief: (§1)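 MDCK cells transfected with human CAIX (CAIX+) or scrambled control vector (CAIX−), in DMEM/10% FBS, seeded and attached overnight. Medium replaced with pre-equilibrated hypoxic DMEM (0.2% O2, 5% CO2) for 24 h. Compounds in DMSO (0.5%) added for 2 h, then washed off. Cells regrown 72 h in normoxia. Viability read by alamarBlue conversion for 2 h under normoxia.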

Carbonic anhydrase 2 = Carbonic anhydrase 2 (Homo sapiens, UniProt P00918); assay: Binding affinity to recombinant human carbonic anhydrase 2 after 15 mins by stopped-flow CO2 hydration assay
MDCK [3] = assay: Cytotoxicity against MDCK cells expressing carbonic anhydrase 9 assessed as reduction in cell viability preincubated for 2 hrs followed by 72 hrs incubation under normoxic condition by Alamar blue assay; type: functional, cell-based; settings: Canis lupus familiaris
Method in brief: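 CAIX-overexpressing or scrambled-vector MDCK cells in DMEM/10% FBS, attached overnight, held 24 h at 21% O2/5% CO2. Drug added (0.5% DMSO vehicle) for 2 h, washed off, then 72 h further normoxic growth. Viability measured by 2 h alamarBlue conversion under normoxia.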

Carbonic anhydrase 9 = Carbonic anhydrase 9 (Homo sapiens, UniProt Q16790); assay: Binding affinity to recombinant human carbonic anhydrase 9 after 15 mins by stopped-flow CO2 hydration assay
Carbonic anhydrase 1 = Carbonic anhydrase 1 (Homo sapiens, UniProt P00915); assay: Binding affinity to recombinant human carbonic anhydrase 1 after 15 mins by stopped-flow CO2 hydration assay
Sequence of Carbonic anhydrase 1 (P00915 whole entry): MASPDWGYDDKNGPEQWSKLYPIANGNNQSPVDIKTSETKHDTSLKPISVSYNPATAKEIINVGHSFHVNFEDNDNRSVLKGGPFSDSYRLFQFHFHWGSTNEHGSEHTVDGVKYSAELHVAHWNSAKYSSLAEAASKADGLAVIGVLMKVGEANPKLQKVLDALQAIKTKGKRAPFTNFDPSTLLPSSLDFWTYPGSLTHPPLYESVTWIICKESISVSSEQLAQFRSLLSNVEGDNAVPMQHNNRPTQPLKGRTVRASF

MDCK [4] = assay: Cytotoxicity against carbonic anhydrase 9 knockdown MDCK cells assessed as reduction in cell viability after 2 hrs under hypoxic condition by Alamar blue assay; type: cell-based; settings: Canis lupus familiaris; method in brief: as §1
Carbonic anhydrase 12 = Carbonic anhydrase 12 (Homo sapiens, UniProt O43570); assay: Binding affinity to recombinant human carbonic anhydrase 12 after 15 mins by stopped-flow CO2 hydration assay
Sequence of Carbonic anhydrase 12 (O43570 whole entry): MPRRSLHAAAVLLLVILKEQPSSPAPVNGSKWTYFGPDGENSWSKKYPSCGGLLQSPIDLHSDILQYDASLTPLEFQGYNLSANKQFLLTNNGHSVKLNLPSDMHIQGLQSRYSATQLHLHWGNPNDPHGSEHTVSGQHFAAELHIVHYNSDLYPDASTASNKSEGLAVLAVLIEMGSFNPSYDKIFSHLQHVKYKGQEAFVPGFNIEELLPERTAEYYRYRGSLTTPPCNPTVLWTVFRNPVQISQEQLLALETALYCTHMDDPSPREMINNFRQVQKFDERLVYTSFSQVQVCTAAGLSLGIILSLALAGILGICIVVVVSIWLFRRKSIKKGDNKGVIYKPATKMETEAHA

MDCK [5] = assay: Cytotoxicity against carbonic anhydrase 9 knockdown MDCK cells assessed as reduction in cell viability after 72 hrs under normoxic condition by Alamar blue assay; type: cell-based; settings: Canis lupus familiaris
MDCK [6] = assay: Cytotoxicity against MDCK cells expressing carbonic anhydrase 9 assessed as reduction in cell viability after 72 hrs under normoxic condition by Alamar blue assay; type: functional, cell-based; settings: Canis lupus familiaris
MDCK [7] = assay: Cytotoxicity against MDCK cells expressing carbonic anhydrase 9 assessed as reduction in cell viability after 72 hrs under hypoxic condition by Alamar blue assay; type: functional, cell-based; settings: Canis lupus familiaris
MDCK [8] = assay: Cytotoxicity against carbonic anhydrase 9 knockdown MDCK cells assessed as reduction in cell viability after 72 hrs under hypoxic condition by Alamar blue assay; type: cell-based; settings: Canis lupus familiaris

| SMILES | IC50 (MDCK [1]) [µM] | IC50 (MDCK [2]) [µM] | Ki (Carbonic anhydrase 2) [µM] | IC50 (MDCK [3]) [µM] | Ki (Carbonic anhydrase 9) [µM] | Ki (Carbonic anhydrase 1) [µM] | IC50 (MDCK [4]) [µM] | Ki (Carbonic anhydrase 12) [µM] | IC50 (MDCK [5]) [µM] | IC50 (MDCK [6]) [µM] | IC50 (MDCK [7]) [µM] | IC50 (MDCK [8]) [µM] |
| --- | --- | --- | --- | --- | --- | --- | --- | --- | --- | --- | --- | --- |
| NS(=O)(=O)c1ccc(CCNC(=O)CCCc2ccc(N(CCCl)CCCl)cc2)cc1 | 18 | 100 | 0.45 | 100 | 4.61 | 8.4 | 18 | 10.2 | – | – | – | – |
| Cn1nnc2c(C(=O)Nc3nnc(S(N)(=O)=O)s3)ncn2c1=O | – | – | – | – | 0.176 | – | – | – | > 1000 | > 1000 | > 1000 | > 1000 |
| Cn1nnc2c(C(=O)NCc3ccc(S(N)(=O)=O)cc3)ncn2c1=O | – | – | – | – | 0.271 | – | – | – | > 1000 | > 1000 | > 1000 | > 1000 |
| NS(=O)(=O)c1ccc(CNC(=O)CCCc2ccc(N(CCCl)CCCl)cc2)cc1 | 18 | 92 | 0.747 | 98 | 8.97 | 5.95 | 14 | 7.34 | – | – | – | – |
| O=C(O)CCCc1ccc(N(CCCl)CCCl)cc1 [CHLORAMBUCIL] | 93 | > 100 | > 50 | > 100 | > 50 | > 50 | 100 | > 50 | – | – | – | – |
| NS(=O)(=O)c1ccc(CNC(=O)OCCCCc2ccc(N(CCCl)CCCl)cc2)cc1 | 86 | 100 | 0.265 | 98 | 4.13 | 6.14 | 52 | 9.57 | – | – | – | – |
| NS(=O)(=O)c1ccc(CCNc2n[n+]([O-])c3cc4c(cc3[n+]2[O-])CCC4)cc1 | > 300 | > 300 | – | > 300 | 0.307 | – | > 300 | – | – | – | – | – |
| Nc1n[n+]([O-])c2ccccc2[n+]1[O-] [TIRAPAZAMINE] | > 300 | 95 | > 50 | > 300 | > 50 | > 50 | < 50 | > 50 | – | – | – | – |
| NS(=O)(=O)c1ccc(CCNC(=O)OCCCCc2ccc(N(CCCl)CCCl)cc2)cc1 | 89 | 100 | 0.504 | 99 | 3.85 | 5.67 | 81 | 13.6 | – | – | – | – |
| NS(=O)(=O)c1ccc(NC(=O)CCCc2ccc(N(CCCl)CCCl)cc2)cc1 | 100 | 95 | 0.009 | 87 | 0.172 | 0.073 | 100 | 0.689 | – | – | – | – |
| NS(=O)(=O)c1ccc(NC(=O)OCCCCc2ccc(N(CCCl)CCCl)cc2)cc1 | 8 | 62 | 0.553 | 56 | 2.74 | 5.58 | 8 | 9.38 | – | – | – | – |
| Cn1nnc2c(C(=O)NCCc3ccc(S(N)(=O)=O)cc3)ncn2c1=O | – | – | – | – | 0.0371 | – | – | – | > 1000 | > 1000 | > 1000 | > 1000 |
| NS(=O)(=O)c1ccc(CCNc2n[n+]([O-])c3ccccc3[n+]2[O-])cc1 | > 300 | > 300 | – | > 300 | 0.383 | – | 300 | – | – | – | – | – |
